Consider 70 compounds from ChEMBL document CHEMBL4513216, “Probing the Open Global Health Chemical Diversity Library for Multistage-Active Starting Points for Next-Generation Antimalarials” (ACS Infect Dis, 2020).

The nature of the data set: Toxicity liver stage against HepG2, at 10uM. The format is cell-based. Also noted: test concentration 10 uM, cell line HepG2-A16-CD81EGFP. To be noted: human, HepG2-A16-CD81EGFP cells; read-out: INHIBITION
The method, boiled down: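 Uninfected HepG2-A16-CD81EGFP cells, 3 × 10^3 per well, 1536-well, plated on prespotted compound at 10 μM final, parasite-free screening media added to match infected plates; puromycin 10 μM positive, DMSO 0.5% negative; run in parallel with 48 h PbLuc assay at 37 °C, 5% CO2; viability by CellTiter-Glo luminescence, normalized to controls.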

On to `COCCN1CCN(Cc2cnc(C3(C)CCCCO3)nc2)CC1` (stereo not given), for which the cytotoxicity at 10 µM was determined as 1.16%. With `COc1cccc2cc(CNCc3ccc(N4CCCC4)nc3)oc12` the figure was -5.42%; with `Nc1cc(C(=O)NC2CCCN(CCCc3ccccc3)C2)ccn1` (stereo not given), 8.01%; with `FC1(F)CCN(Cc2ccccn2)CC12CCN(c1cccnc1)C2` (stereo not given), 25.5%. With `Cc1csc(C(C#N)C(=O)Nc2ccccc2)n1` (stereo not given) the figure was 12.6%; with `CCc1ccc(C(=O)O)cc1S(=O)(=O)Nc1ccc(F)c(C#N)c1`, -10.9%; with `CCc1noc(C2CCN(C(=O)CCn3nc(C)cc3C)CC2)n1`, -9.52%. `O=c1[nH]c2cn(-c3ccc(Cl)cc3)c(=O)n2[nH]1`: the cytotoxicity at 10 µM was found to be 2.43%. Under `Cc1noc(C(C)C)c1C(=O)NCc1cccc(CN(C)C)c1` stands -8.23%; under `CCOCc1nc(CSc2ccncc2)n(C)n1`, 2.87%. For `Cc1ccc(C2CN(C(=O)NCc3nnc4ccccn34)CCO2)o1` (stereo not given), the cytotoxicity at 10 µM was 5.62%. With `COCC(O)CN1CCC(=O)N(CC2CC2)Cc2ccccc21` (stereo not given) the figure was 2.76%. With `Cc1ccccc1CC(=O)NCCNc1nccc(C(F)(F)F)n1` the figure was 7.64%; with `CC(=O)N1CCCN(C(=O)NC(C)c2csc3ccccc23)CC1` (stereo not given), -4.6%; with `FC(F)(F)c1ccc(-c2cnc(C3CCCN3)cn2)cc1` (stereo not given), -1.12%. With `O=C(NCc1ccccn1)NCC(c1ccco1)N1CCCCC1` (stereo not given) the figure was -2.93%; with `COc1ccc(CN2CCc3nnc(COCCN(C)C)n3CC2)cc1`, 4.5%; with `Cc1nc(C)n(CC2CN(CCCc3ccccc3)CCO2)n1` (stereo not given), 2.89%. Turning to `CN1CCN(c2nsc(-c3ccccc3)c2C#N)CC1`, the cytotoxicity at 10 µM came to 1.28%. Under `Nc1cc2c(nn1)CCN(C(=O)c1cccc3c1OCO3)C2` stands -8.08%; under `NC(=O)c1cnn2c1NCC(CNCCc1cccs1)C2` (stereo not given), -9.63%; under `O=C(C1CC1)N1CCN(Cc2coc(-c3ccc(Cl)cc3)n2)CC1`, 17.3%. With `O=C(C1CC2(CCNCC2)CN1)N1CCN(c2cccc(Cl)c2Cl)CC1` (stereo not given) the figure was -13.9%; with `Cc1nc(C2CCN(CC(=O)NC3CC3)CC2)cc(N2CCOCC2)n1`, 2.39%. With `CS(=O)(=O)N1C[C@H]2CCCN(Cc3cccs3)[C@H]2C1` the figure was 7.69%; with `Cc1c(C(=O)N2CCN(c3ccccn3)CC2)n(C)c2ccc(Cl)cc12`, 3.95%; with `O=C1CC(NCc2cnc(N3CCCC3)nc2)CN1c1ccccc1` (stereo not given), -4.56%.

`CSCC[C@H]1CN2CCC[C@H]2CN1Cc1coc2ccc(C)cc2c1=O`: the cytotoxicity at 10 µM is -1.04%. For `CC(=O)N1CCCCC1c1cc(C(=O)N2CCOCC2)[nH]n1` (stereo not given), the cytotoxicity at 10 µM was -3.68%. With `CCC1CN(C(=O)c2ccccc2N2CCOCC2)CCN1C(C)C` (stereo not given) the figure was 7.72%; with `Cc1nc(CN2CCCC2c2nc(C(C)C)no2)cs1` (stereo not given), -9.7%; with `CSC1=Nc2c(cnn2-c2cccc(Cl)c2)C2=NCCCN12`, 4.81%. Turning to `CC1(C)CN=C(N2CCN(CC3CCOC3)CC2)S1` (stereo not given), the cytotoxicity at 10 µM is 11.7%. For the compound `CC(C)Oc1nnc(SCC(=O)NCC(=O)N2CCCC2)s1`, the cytotoxicity at 10 µM turned out to be 1.38%.

Consider `O=C1Nc2ccccc2/C1=C1\CCCN1`, for which the cytotoxicity at 10 µM was determined as 5.02%.

With `Cc1ccc(NC(=O)NC(C)Cn2cccn2)cc1` (stereo not given), the cytotoxicity at 10 µM was -0.577%. With `CC1CCN(C(=O)c2cn(-c3cc(N4CCSCC4)ncn3)cn2)CC1` the figure was -3.75%; with `CC(=O)c1cccc(NC(=O)N2CCCCC2CN2CCCC2=O)c1` (stereo not given), 0.582%; with `O=C(Nc1cccnc1)[C@@H]1C[C@H]2OCC[C@H]2N(Cc2nccs2)C1`, 5.02%. With `CN(C)S(=O)(=O)N1C[C@H]2CCC[C@@]2(COCc2cccnc2)C1` the figure was 9.19%; with `NCC(=O)N1CCCC(c2ccnc(Nc3cnccn3)n2)C1` (stereo not given), 2.66%. For the compound `COc1cc2c(cc1CNC(=O)C(C)n1ccnc1C(C)C)CCC2` (stereo not given), the cytotoxicity at 10 µM amounted to 0.719%. Under `CC(C)c1nc2n(n1)CC(NCc1ncc(C(C)(C)C)o1)CC2` (stereo not given) stands -17.8%; under `c1cc(-c2ccc3c(c2)CCC32CCN(c3nncs3)CC2)ccn1`, 20.4%; under `Cc1ncoc1C(=O)N1CCc2[nH]nc(-c3ccc4c(c3)OCO4)c2C1`, -143%. With `O=C1N(CCCc2ccccc2)CCCC12CCN(C(CO)CO)C2` (stereo not given) the figure was -4.14%; with `Cc1nn(C2CCS(=O)(=O)C2)c(O)c1Cc1ccccc1` (stereo not given), -44.6%. `COc1ccc(C2CC(=O)Oc3cc(C)[nH]c(=O)c32)c(OC)c1` (stereo not given): the cytotoxicity at 10 µM is -3.4%.

As to `COCC(Nc1ncnc2sc(C)c(C)c12)c1ccnn1C` (stereo not given), the cytotoxicity at 10 µM was -4.53%. With `Cn1cc(CN2CCCC3(COCCN(Cc4c[nH]nn4)C3)C2)cn1` (stereo not given), the cytotoxicity at 10 µM was -0.501%. With `COCC1COCCC12CCN(S(=O)(=O)c1ccccc1)CC2` (stereo not given) the figure was 0.242%.

`COc1cccc(CNCC2CCN(CC(C)O)CC2)c1OC` (stereo not given): the cytotoxicity at 10 µM was -0.191%. Consider `OC1(CN2CCC(Oc3cccc(C(F)(F)F)c3)CC2)CCNC1` (stereo not given), for which the cytotoxicity at 10 µM came out at 1.05%. With `Cc1cnn(CC2CCCN2C(=O)CCc2c(C)noc2Cl)c1` (stereo not given) the figure was -8.31%; with `O=C(NC1CC1)N1CC[C@H](OCC2CC2)[C@@H]1Cc1cccnc1`, 1.36%; with `CC(OCC1CC1)C(=O)N1CCCN(Cc2nccn2C(C)C)CC1` (stereo not given), -11.9%.

Regarding `Cc1nc(CN2C[C@@H]3CN(C(=O)c4ccoc4C)C[C@@H]3C2)cs1`, the cytotoxicity at 10 µM was -144%. With `Cc1ncsc1C(=O)NCCn1nc(C2CCNC2)c2cccnc21` (stereo not given) the figure was -0.98%; with `CCN(CC)CCN1CCO[C@H]2[C@@H](OCc3ccncc3)CC[C@@H]21`, -4.65%; with `CN1C(=O)C(c2cccnc2)CC12CCN(C(=O)c1ccc[nH]1)CC2` (stereo not given), -0.19%.

As for `CC(=O)NCC1CCN(C(=O)c2ccc(Sc3ccccn3)cc2)CC1`, the cytotoxicity at 10 µM was determined as 9.15%. For the compound `CCc1nc(CN2CCN(C(=O)CCc3ccccc3)CC2)cs1`, the cytotoxicity at 10 µM amounted to 5.25%. With `CO[C@@H]1CC[C@@H](NC(=O)c2ccc(OCCN3CCCC3)cc2)[C@H]1O` the figure was -3.83%; with `CC[C@H](CO)NC(=O)c1coc(COc2cccc(F)c2F)n1`, 3.08%. With `Cc1ncccc1OC1(C(=O)NCc2noc(C(C)C)n2)CCNCC1` the figure was 5.68%. Under `Cn1cc(C2CCCN2C(=O)c2cnc(-c3ccco3)s2)cn1` (stereo not given) stands 3.88%; under `COC(=O)Cn1c(=O)[nH]c2cn(-c3ccc(Br)cc3)c(=O)n21`, 1.4%.

Regarding `CCS(=O)(=O)N1CC(=O)N(CCOc2ccccc2)CC(O)C1` (stereo not given), the cytotoxicity at 10 µM is -0.739%. With `CC(c1cccc(-c2nccn2CCc2ccccn2)c1)N(C)C` (stereo not given) the figure was 7.62%; with `CC(C)C(C)NC(=O)Nc1ccc(CS(C)(=O)=O)cc1` (stereo not given), -8.49%.
